ChEMBL document CHEMBL1240439, “Synthesis and docking studies of novel benzopyran-2-ones with anticancer activity” (2010)

Columns and labels:
Type in all cases: functional
K562 = assay: Cytotoxicity against human K562 cells assessed as cell growth at 10 uM after 48 hrs by sulforhodamine B assay; conditions: K562, 48 h, read-out: Activity
UACC-62 = assay: Cytotoxicity against human UACC62 cells assessed as cell growth at 10 uM after 48 hrs by sulforhodamine B assay; conditions: UACC-62, 48 h, read-out: Activity
SR = assay: Cytotoxicity against human SR cells assessed as cell growth at 10 uM after 48 hrs by sulforhodamine B assay; conditions: read-out: Activity
A549 = assay: Cytotoxicity against human A549 cells assessed as cell growth at 10 uM after 48 hrs by sulforhodamine B assay; conditions: A549, 48 h, read-out: Activity
NCI-H322M = assay: Cytotoxicity against human NCI-H322M cells assessed as cell growth at 10 uM after 48 hrs by sulforhodamine B assay; conditions: read-out: Activity
NCI-H460 = assay: Cytotoxicity against human NCI-H460 cells assessed as cell growth at 10 uM after 48 hrs by sulforhodamine B assay; conditions: NCI-H460, 48 h, read-out: Activity
COLO 205 = assay: Cytotoxicity against human COLO205 cells assessed as cell growth at 10 uM after 48 hrs by sulforhodamine B assay; conditions: COLO 205, 48 h, read-out: Activity
HCC 2998 = assay: Cytotoxicity against human HCC2998 cells assessed as cell growth at 10 uM after 48 hrs by sulforhodamine B assay; conditions: HCC 2998, 48 h, read-out: Activity
HCT-116 = assay: Cytotoxicity against human HCT116 cells assessed as cell growth at 10 uM after 48 hrs by sulforhodamine B assay; conditions: HCT-116, 48 h, read-out: Activity
MDA-MB-468 = assay: Cytotoxicity against human MDA-MB-468 cells assessed as cell growth at 10 uM after 48 hrs by sulforhodamine B assay; conditions: MDA-MB-468, 48 h, read-out: Activity
MDA-MB-231 = assay: Cytotoxicity against human MDA-MB-231 cells assessed as cell growth at 10 uM after 48 hrs by sulforhodamine B assay; conditions: MDA-MB-231, 48 h, read-out: Activity
OVCAR-5 = assay: Cytotoxicity against human OVCAR5 cells assessed as cell growth at 10 uM after 48 hrs by sulforhodamine B assay; conditions: OVCAR-5, 48 h, read-out: Activity
SK-OV-3 = assay: Cytotoxicity against human SKOV3 cells assessed as cell growth at 10 uM after 48 hrs by sulforhodamine B assay; conditions: SK-OV-3, 48 h, read-out: Activity
CCRF-CEM [1] = assay: Cytotoxicity against human CCRF-CEM cells assessed as cell growth at 10 uM after 48 hrs by sulforhodamine B assay; conditions: read-out: Activity
786-0 = assay: Cytotoxicity against human 786-0 cells assessed as cell growth at 10 uM after 48 hrs by sulforhodamine B assay; conditions: 786-0, 48 h, read-out: Activity
A498 = assay: Cytotoxicity against human A498 cells assessed as cell growth at 10 uM after 48 hrs by sulforhodamine B assay; conditions: A498, 48 h
ACHN = assay: Cytotoxicity against human ACHN cells assessed as cell growth at 10 uM after 48 hrs by sulforhodamine B assay; conditions: read-out: Activity
SN12C = assay: Cytotoxicity against human SN12C cells assessed as cell growth at 10 uM after 48 hrs by sulforhodamine B assay; conditions: read-out: Activity
RXF 393 = assay: Cytotoxicity against human RXF393 cells assessed as cell growth at 10 uM after 48 hrs by sulforhodamine B assay; conditions: RXF 393, 48 h, read-out: Activity
TK-10 = assay: Cytotoxicity against human TK10 cells assessed as cell growth at 10 uM after 48 hrs by sulforhodamine B assay; conditions: TK-10, 48 h, read-out: Activity
MDA-MB-435 = assay: Cytotoxicity against human MDA-MB-435 cells assessed as cell growth at 10 uM after 48 hrs by sulforhodamine B assay; conditions: MDA-MB-435, 48 h, read-out: Activity
SK-MEL-5 = assay: Cytotoxicity against human SK-MEL-5 cells assessed as cell growth at 10 uM after 48 hrs by sulforhodamine B assay; conditions: SK-MEL-5, 48 h, read-out: Activity
UACC-257 = assay: Cytotoxicity against human UACC257 cells assessed as cell growth at 10 uM after 48 hrs by sulforhodamine B assay; conditions: UACC-257, 48 h, read-out: Activity
DU-145 = assay: Cytotoxicity against human DU145 cells assessed as cell growth at 10 uM after 48 hrs by sulforhodamine B assay; conditions: DU-145, 48 h, read-out: Activity
SF-268 = assay: Cytotoxicity against human SF268 cells assessed as cell growth at 10 uM after 48 hrs by sulforhodamine B assay; conditions: SF-268, 48 h, read-out: Activity
SF-539 = assay: Cytotoxicity against human SF539 cells assessed as cell growth at 10 uM after 48 hrs by sulforhodamine B assay; conditions: SF-539, 48 h, read-out: Activity
[2] = Cytotoxicity against human leukemia cells after 48 hrs by sulforhodamine B assay; conditions: Leukemia cell
Procedure, shortened: (§1)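 Cells plated at 5000–40,000/well according to doubling time, then held 24 h at 37 °C, 5% CO2, with time-zero plates TCA-fixed. DMSO stocks (400× top concentration) were diluted in medium containing 50 μg/ml gentamycin, giving five 10-fold or ½-log concentrations. After 48 h, adherent cells were fixed in 10% TCA and suspension cells in 16% TCA (final), stained with 0.4% SRB, read at 515 nm. GI50, TGI and LC50 were calculated per cell line.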

[3] = Cytotoxicity against human lung cancer cells after 48 hrs by sulforhodamine B assay; conditions: Cancer cell lines; procedure, shortened: as §1
[4] = Cytotoxicity against human melanoma cells after 48 hrs by sulforhodamine B assay; conditions: Melanoma cell; procedure, shortened: as §1
[5] = Cytotoxicity against human prostate cancer cells after 48 hrs by sulforhodamine B assay; conditions: Cancer cell lines; procedure, shortened: as §1
[6] = Cytotoxicity against human breast cancer cells after 48 hrs by sulforhodamine B assay; conditions: Cancer cell lines; procedure, shortened: as §1
CCRF-CEM [7] = assay: Cytotoxicity against human CCRF-CEM cells after 48 hrs by sulforhodamine B assay
Procedure, shortened: (§2)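 Cells were plated at 5000–40,000/well according to doubling time and preincubated 24 h at 37 °C, 5% CO2. Time-zero plates were TCA-fixed. DMSO stocks were diluted in medium with gentamycin to five concentrations (10-fold or ½ log series) plus control, then incubated 48 h. Adherent cells were fixed with cold TCA (suspension cells with 16% final), stained with SRB, and read at 515 nm. GI50, TGI and LC50 were calculated per line.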

OVCAR-4 = assay: Cytotoxicity against human OVCAR4 cells after 48 hrs by sulforhodamine B assay; conditions: OVCAR-4, 48 h; procedure, shortened: as §2
[8] = read-out: LC50 (the source's name)

Compound: Cc1cc(=O)n(C(=O)COc2ccc3c(-c4ccccc4)cc(=O)oc3c2C)[nH]1
- growth at 10 µM (K562): -24.1%
- growth at 10 µM (UACC-62): -27.3%
- growth at 10 µM (SR): 18.5%
- growth at 10 µM (A549): 0.69%
- growth at 10 µM (NCI-H322M): -24.7%
- growth at 10 µM (NCI-H460): 10.9%
- growth at 10 µM (COLO 205): 6.21%
- growth at 10 µM (HCC 2998): 17.4%
- growth at 10 µM (HCT-116): -65.9%
- growth at 10 µM (MDA-MB-468): -8.13%
- growth at 10 µM (MDA-MB-231): -30%
- growth at 10 µM (OVCAR-5): 10.2%
- growth at 10 µM (SK-OV-3): 15.9%
- growth at 10 µM (CCRF-CEM [1]): 13.5%
- growth at 10 µM (786-0): -58.8%
- TGI (A498): 3.76 µM
- growth at 10 µM (A498; read-out: Activity): -3.79%
- growth at 10 µM (ACHN): 41.6%
- growth at 10 µM (SN12C): -69.3%
- growth at 10 µM (RXF 393): -37%
- growth at 10 µM (TK-10): -33.4%
- growth at 10 µM (MDA-MB-435): -39.6%
- growth at 10 µM (SK-MEL-5): -31.5%
- growth at 10 µM (UACC-257): 6.57%
- growth at 10 µM (DU-145): -56.3%
- growth at 10 µM (SF-268): 2.94%
- growth at 10 µM (SF-539): -78.2%
- GI50 [2]: 3.44 µM
- TGI [2]: 50.8 µM
- CC50 [2, 8]: 94 µM
- GI50 [3]: 3.69 µM
- TGI [3]: 37.4 µM
- CC50 [3, 8]: 65.1 µM
- GI50 [4]: 4.65 µM
- TGI [4]: 43.2 µM
- CC50 [4, 8]: 72.4 µM
- GI50 [5]: 2.38 µM
- TGI [5]: 5.75 µM
- CC50 [5, 8]: 29.4 µM
- GI50 [6]: 4.23 µM
- TGI [6]: 33.7 µM
- CC50 [6, 8]: 87.5 µM
- GI50 (CCRF-CEM [7]): < 0.04 µM
- TGI (CCRF-CEM [7]): 0.57 µM
- GI50 (OVCAR-4): 1.95 µM
- TGI (OVCAR-4): 4.73 µM
